Legend:
Assay type in all cases: functional
[1] = tested on: ACHN; assay: Growth inhibition of human ACHN cells after 48 hrs by sulforhodamine B assay; conditions: for CC50: read-out: LC50 (the source's name)
Method in brief: (§1)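 NCI 60-panel five-dose test at 10-fold dilutions, 10^-4 to 10^-8 M, with 48 h continuous exposure and SRB protein read-out. Percent growth derived from time-zero, untreated-control and treated absorbances. GI50 is the concentration where [(Ti-Tz)/(C-Tz)]×100 = 50. TGI is taken at Ti = Tz. LC50 is taken at [(Ti-Tz)/Tz]×100 = -50.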

[2] = tested on: UO-31; assay: Growth inhibition of human UO31 cells assessed as cell growth at 10^-5 M after 48 hrs by sulforhodamine B assay; conditions: UO-31, 48 h, read-out: Activity
Method in brief: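 NCI primary one-dose screen: single concentration of 10^-5 M added to culture, 48 h incubation, SRB protein-dye endpoint. Percent growth of treated cells measured spectrophotometrically against untreated controls.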

[3] = tested on: SR; assay: Growth inhibition of human SR cells after 48 hrs by sulforhodamine B assay
Method in brief: (§2)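 NCI 60-cell panel, five concentrations (10-fold dilutions, 0.01–100 µM), 48 h continuous exposure; SRB protein stain read spectrophotometrically. Percent growth from time-zero, untreated-control and treated absorbances. GI50 is the concentration giving 50% lower net protein increase than control. Values beyond the tested range are reported as more or less than the highest or lowest concentration.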

[4] = tested on: HT-29; assay: Growth inhibition of human HT-29 cells after 48 hrs by sulforhodamine B assay; conditions: HT-29, 48 h; for CC50: read-out: LC50 (the source's name); method in brief: as §1
[5] = tested on: SW-620; assay: Growth inhibition of human SW620 cells after 48 hrs by sulforhodamine B assay; conditions: SW-620, 48 h; for CC50: read-out: LC50 (the source's name); method in brief: as §2
[6] = tested on: SF-539; assay: Growth inhibition of human SF539 cells assessed as cell growth at 10^-5 M after 48 hrs by sulforhodamine B assay; conditions: SF-539, 48 h, read-out: Activity
Method in brief: (§3)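 NCI 60-cell-line primary one-dose screen. Cells were exposed to a single 10^-5 M concentration for 48 h. The end point was sulforhodamine B protein staining, read spectrophotometrically. Results are reported as percent growth of treated cells relative to untreated control cells.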

[7] = tested on: MDA-MB-231; assay: Growth inhibition of human MDA-MB-231 cells assessed as cell growth at 10^-5 M after 48 hrs by sulforhodamine B assay; conditions: MDA-MB-231, 48 h, read-out: Activity; method in brief: as §3
[8] = tested on: NCI-H460; assay: Growth inhibition of human NCI-H460 cells after 48 hrs by sulforhodamine B assay; conditions: NCI-H460, 48 h; for CC50: read-out: LC50 (the source's name)
Method in brief: (§4)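 NCI five-dose screen on the full 60-cell-line panel. Cells were given 10-fold dilutions from 10^-4 to 10^-8 M with continuous 48 h exposure, and growth was read by SRB staining. Percent growth was taken from time-zero, control and treated absorbances. GI50, TGI and LC50 were then derived, the GI50 being the concentration that gives a 50% lower net protein increase than control.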

[9] = tested on: CAKI-1; assay: Growth inhibition of human CAKI-1 cells after 48 hrs by sulforhodamine B assay; conditions: CAKI-1, 48 h; method in brief: as §1
[10] = tested on: RPMI-8226; assay: Growth inhibition of human RPMI8226 cells after 48 hrs by sulforhodamine B assay; conditions: RPMI-8226, 48 h; for CC50: read-out: LC50 (the source's name); method in brief: as §4
[11] = Growth inhibition of human HCC2998 cells after 48 hrs by sulforhodamine B assay; conditions: HCC 2998, 48 h; for CC50: read-out: LC50 (the source's name); method in brief: as §1
[12] = tested on: HOP-92; assay: Growth inhibition of human HOP92 cells after 48 hrs by sulforhodamine B assay; conditions: HOP-92, 48 h; method in brief: as §1
[13] = tested on: HT-29; assay: Growth inhibition of human HT-29 cells assessed as cell growth at 10^-5 M after 48 hrs by sulforhodamine B assay; conditions: HT-29, 48 h, read-out: Activity
Method in brief: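 NCI 60-cell-line primary screen. Single concentration of 10^-5 M, 48 h incubation. End point by sulforhodamine B protein staining read spectrophotometrically. Reported as percent growth of treated cells relative to untreated control cells.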

[14] = tested on: A498; assay: Growth inhibition of human A498 cells after 48 hrs by sulforhodamine B assay; conditions: A498, 48 h; method in brief: as §1

Row | SMILES | GI50 [1] | TGI [1] | CC50 [1] | growth at 10 µM [2] | GI50 [3] | LC50 (concentration killing 50% of cells) [3] | TGI [3] | GI50 [4] | TGI [4] | CC50 [4] | GI50 [5] | TGI [5] | CC50 [5] | growth at 10 µM [6] | growth at 10 µM [7] | GI50 [8] | TGI [8] | CC50 [8] | GI50 [9] | LC50 (concentration killing 50% of starting cells) [9] | also measured
1 | O=C(CN1CCN(c2cc3c(cc2F)c(=O)c(C(=O)O)cn3C2CC2)CC1)Nc1ccc(C(=O)/C=C/c2ccccc2)cc1 | 3300 nM | 31.9 µM | > 100 µM | 45% | 1540 nM | > 100 µM | 6.1 µM | 2990 nM | 10.3 µM | > 100 µM | 3800 nM | > 100 µM | > 100 µM | 26.2% | 55.1% | 3170 nM | > 100 µM | > 100 µM | 1760 nM | > 100 µM | TGI [9]: 5.32 µM; GI50 [10]: 2520 nM; TGI [10]: 6.73 µM; CC50 [10]: > 100 µM; GI50 [11]: 39.6 µM; TGI [11]: > 100 µM; CC50 [11]: > 100 µM; GI50 [12]: 430 nM; TGI [12]: 3.82 µM; CC50 ([12]; read-out: LC50 (the source's name)): > 100 µM; growth at 10 µM [13]: 11.4%; GI50 [14]: 1280 nM; LC50 (concentration killing 50% of starting cells) [14]: > 100 µM; TGI [14]: 7.37 µM
2 | COc1cc(/C=C/C(=O)c2ccc(NC(=O)CN3CCN(c4cc5c(cc4F)c(=O)c(C(=O)O)cn5C4CC4)CC3)cc2)cc(OC)c1OC | 450 nM | 7.09 µM | > 100 µM | 2.96% | 210 nM | > 100 µM | > 100 µM | 230 nM | 0.63 µM | 9.13 µM | 420 nM | 3.2 µM | > 100 µM | -15.8% | 27.6% | 370 nM | 3.79 µM | > 100 µM | 1130 nM | > 100 µM | TGI [9]: > 100 µM; GI50 [10]: 290 nM; TGI [10]: 0.77 µM; CC50 [10]: > 100 µM; GI50 [11]: 2.76 µM; TGI [11]: 11.4 µM; CC50 [11]: > 100 µM; growth at 10 µM [13]: -3.37%; GI50 [14]: 360 nM; LC50 (concentration killing 50% of starting cells) [14]: 5.47 µM; TGI [14]: 1.8 µM
